Data on two compounds can be found in article PMC4011022 (Molecular cell, 2014).

Read-outs that look alike come from different tables or passages of the source.

For experiment [1], the target named is T1, CK2α (casein kinase-2 catalytic subunit) (Homo sapiens, UniProt P68400). The experiment is classed as binding. An outline of the steps:
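GST-tagged CK2α was expressed in E. coli and purified. Twenty μg, held on glutathione beads, was incubated overnight at 4 °C with [3H]IP6 (10–20 Ci/mmol) in 40 mM Tris pH 8.0, 150 mM NaCl, 1 mM MgCl2, 4% glycerol and 0.1% Triton. Unlabeled IP6 was added over a concentration series as competitor. Controls were buffer or GST alone. Data are mean ± SE of at least three independent experiments.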

The target in experiment [2] is T1, CK2α (casein kinase-2 catalytic subunit). Description: competition of [3H]IP6 radioligand binding to purified recombinant GST-CK2α.

In general, IC50 refers to the concentration needed to halve the response being measured.

T1 sequence (P68400 whole entry): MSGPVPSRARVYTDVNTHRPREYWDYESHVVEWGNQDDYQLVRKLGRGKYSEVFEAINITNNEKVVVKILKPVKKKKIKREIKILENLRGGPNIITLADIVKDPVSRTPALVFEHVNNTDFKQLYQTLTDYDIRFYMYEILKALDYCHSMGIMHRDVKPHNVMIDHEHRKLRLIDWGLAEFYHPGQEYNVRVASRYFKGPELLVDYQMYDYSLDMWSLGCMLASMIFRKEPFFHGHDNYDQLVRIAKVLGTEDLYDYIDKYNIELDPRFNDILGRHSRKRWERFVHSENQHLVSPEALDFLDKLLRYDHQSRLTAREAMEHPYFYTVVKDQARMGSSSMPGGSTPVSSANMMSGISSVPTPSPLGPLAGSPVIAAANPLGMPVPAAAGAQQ

`O=P(O)(O)O[C@H]1[C@H](OP(=O)(O)O)[C@@H](OP(=O)(O)O)[C@H](OP(=O)(O)O)[C@@H](OP(=O)(O)O)[C@H]1OP(=O)(O)O` [IP6] registered an IC50 in experiment [1] of 14 µM.

For `O=P(O)(O)O[C@H]1[C@@H](OP(=O)(O)O)[C@H](OP(=O)(O)O)[C@@H](OP(=O)(O)OP(=O)(O)O)[C@H](OP(=O)(O)O)[C@H]1OP(=O)(O)O` [IP7], the IC50 in experiment [2] was ~400 nM.
